Results on 15 molecules are retold here after ChEMBL document CHEMBL3259809, “Oxazolidinone derivatives: cytoxazone-linezolid hybrids induces apoptosis and senescence in DU145 prostate cancer cells” (Eur J Med Chem, 2014).

Each structure is given as a SMILES string. Activity calls are given as the source filed them. The calls are words filed in the database; no cut-off is given here.

The test system of one test is A549. The test is described as follows: Cytotoxicity against human A549 cells. Type of test: functional, cell-based. In outline:
(§1)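 SRB assay. 5000 cells/well were seeded in medium with 10% serum and left 18-20 h at 5% CO2 to adhere. Final compound 0 to 100 μM for 48 h at 37 °C; DMSO vehicle, doxorubicin positive control. Cells fixed in 10% TCA 1 h at 4 °C, stained 30 min with 0.057% SRB, washed with 1% acetic acid. Dye solubilised in 10 mM Tris base, A510 read, IC50 derived.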

Test [1] has as its system DU-145. In words: Cytotoxicity against human DU145 cells. Type of test: functional, cell-based. In outline: as §1
For another test, the system named is HeLa. The test is described as follows: Cytotoxicity against human HeLa cells. Type of test: functional, cell-based. An outline of the steps:
as §1

In a further test the test system is MCF7. In words: Cytotoxicity against human MCF7 cells. Type of test: functional, cell-based. An outline of the steps: as §1
Test [2] deals with DU-145. The test is described as follows: Cytotoxicity against human DU145 cells assessed as change in cell morphology at 5 to 25 uM after 48 hrs by microscopic analysis. It is filed as functional, cell-based. An outline of the steps:
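DU145 cells seeded in 24-well plates and left 18-20 h, then exposed to increasing concentrations for 48 h with a DMSO comparison. Morphology examined and imaged by light microscopy.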

Test [3] concerns DU-145. The test is described as follows: Cytotoxicity against human DU145 cells assessed as inhibition of colony formation on soft agar media after 9 days by crystal violet staining-based microscopic analysis. Type of test: functional, cell-based. An outline of the steps:
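Soft agar assay. Base layer was 0.5% agar in growth medium with 10% serum. On top, 2.5×10^4 DU145 cells were set in 0.35% agar containing compound (0–25 μM). Medium plus compound replenished every 3 days for 9 days. Stained with 0.005% crystal violet, then colonies photographed and counted under a microscope.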

For test [4], the system named is DU-145. The test is described as follows: Cell cycle arrest in human DU145 cells assessed as accumulation at G0/G1 phase at 5 uM after 48 hrs by propidium iodide staining-based flow cytometric analysis (reference value: 70.54%). Type of test: functional. On the technique in general: A flow cytometer gives signals particle by particle.
Test [5] concerns DU-145. In words: Cell cycle arrest in human DU145 cells assessed as accumulation at G0/G1 phase at 10 uM after 48 hrs by propidium iodide staining-based flow cytometric analysis (reference value: 70.54%). Type of test: functional.
In test [6] the test system is DU-145. The test is described as follows: Cell cycle arrest in human DU145 cells assessed as accumulation at G0/G1 phase at 15 uM after 48 hrs by propidium iodide staining-based flow cytometric analysis (reference value: 70.54%). It is filed as functional.
Test [7] concerns DU-145. The test is described as follows: Cell cycle arrest in human DU145 cells assessed as accumulation at G0/G1 phase at 20 uM after 48 hrs by propidium iodide staining-based flow cytometric analysis (reference value: 70.54%). Type of test: functional.
For test [8], the system named is DU-145. In words: Cell cycle arrest in human DU145 cells assessed as accumulation at G0/G1 phase at 25 uM after 48 hrs by propidium iodide staining-based flow cytometric analysis (reference value: 70.54%). Type of test: functional.
Test [9] has as its system DU-145. In words: Cell cycle arrest in human DU145 cells assessed as accumulation at S phase at 5 uM after 48 hrs by propidium iodide staining-based flow cytometric analysis (reference value: 5.77%). It is filed as functional.
The subject of test [10] is DU-145. In words: Cell cycle arrest in human DU145 cells assessed as accumulation at S phase at 10 uM after 48 hrs by propidium iodide staining-based flow cytometric analysis (reference value: 5.77%). It is filed as functional.
The test system of test [11] is DU-145. The test is described as follows: Cell cycle arrest in human DU145 cells assessed as accumulation at S phase at 15 uM after 48 hrs by propidium iodide staining-based flow cytometric analysis (reference value: 5.77%). It is filed as functional.
In test [12] the test system is DU-145. In words: Cell cycle arrest in human DU145 cells assessed as accumulation at S phase at 20 uM after 48 hrs by propidium iodide staining-based flow cytometric analysis (reference value: 5.77%). It is filed as functional.
The subject of test [13] is DU-145. In words: Cell cycle arrest in human DU145 cells assessed as accumulation at S phase at 25 uM after 48 hrs by propidium iodide staining-based flow cytometric analysis (reference value: 5.77%). It is filed as functional.
The subject of test [14] is DU-145. The test is described as follows: Cell cycle arrest in human DU145 cells assessed as accumulation at G2/M phase at 5 uM after 48 hrs by propidium iodide staining-based flow cytometric analysis (reference value: 23.09%). Type of test: functional.
Test [15] deals with DU-145. The test is described as follows: Cell cycle arrest in human DU145 cells assessed as accumulation at G2/M phase at 10 uM after 48 hrs by propidium iodide staining-based flow cytometric analysis (reference value: 23.09%). It is filed as functional.
The test system of test [16] is DU-145. In words: Cell cycle arrest in human DU145 cells assessed as accumulation at G2/M phase at 15 uM after 48 hrs by propidium iodide staining-based flow cytometric analysis (reference value: 23.09%). It is filed as functional.
Test [17] relates to DU-145. In words: Cell cycle arrest in human DU145 cells assessed as accumulation at G2/M phase at 20 uM after 48 hrs by propidium iodide staining-based flow cytometric analysis (reference value: 23.09%). It is filed as functional.
The test system of test [18] is DU-145. In words: Cell cycle arrest in human DU145 cells assessed as accumulation at G2/M phase at 25 uM after 48 hrs by propidium iodide staining-based flow cytometric analysis (reference value: 23.09%). It is filed as functional.
The subject of test [19] is DU-145. In words: Induction of apoptosis in human DU145 cells assessed as caspase-3 activation using Ac-DEVD-AMC as substrate after 48 hrs by fluorometric analysis. Type of test: functional, cell-based. In outline:
(§2)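 DU145 exposed to several concentrations for 48 h; DMSO negative, doxorubicin positive control. Cells lysed in 50 mM HEPES, 5 mM CHAPS, 5 mM DTT, pH 7.5. Lysate incubated with substrate in 20 mM HEPES pH 7.5, 0.1% CHAPS, 2 mM EDTA, 5 mM DTT for 2 h at 37 °C. AMC read at ex/em 380/460 nm (caspase-3), AFC at 400/505 nm (caspase-9). Values normalised to Bradford protein and expressed relative to DMSO; triplicates, means.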

Test [20] has as its system DU-145. In words: Induction of apoptosis in human DU145 cells assessed as caspase-9 activation using Ac-LEHD-AFC as substrate after 48 hrs by fluorometric analysis. It is filed as functional, cell-based. In outline: as §2
For test [21], the system named is DU-145. The test is described as follows: Induction of apoptosis in human DU145 cells assessed as change in mitochondrial membrane potential at 8.5 to 20 uM after 24 hrs by JC-1 dye-based assay. It is filed as functional, cell-based. An outline of the steps:
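DU145 seeded in 24-well plates and left 18 h at 37 °C, 5% CO2, then treated for 24 h, DMSO control. Stained with JC-1 working solution (stock mixed 1:1 with growth medium) for 20 min at 37 °C. Washed twice with medium, then red (aggregate) versus green (monomer) fluorescence viewed by microscopy.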

The test system of test [22] is DU-145. The test is described as follows: Induction of senescence in human DU145 cells at 5 to 25 uM after 48 hrs by SA-beta-gal staining-based microscopic analysis. It is filed as functional, cell-based. In outline: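 DU145 in 24-well plates treated for 48 h. Cells washed with PBS and fixed 5 min at room temperature in 2% formaldehyde/0.2% glutaraldehyde. Stained overnight at 37 °C in 40 mM citric acid/Na phosphate (pH 6.0), 5 mM each ferro- and ferricyanide, 150 mM NaCl, 2 mM MgCl2, 1 mg/ml X-gal. Positive cells observed and photographed by microscopy.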

One may read the IC50 as the concentration needed to halve the response being measured. The low end stands for higher potency, the high end for lower potency. With `COc1ccc([C@H]2NC(=O)O[C@@H]2CO)cc1`, the IC50 in the test on A549 was 31.2 µM; in the test on DU-145 [1] it was 40.6 µM; in the test on HeLa, 56.7 µM; in the test on MCF7 it was greater than 100 µM.
`COc1ccc([C@@H]2[C@@H](CN)OC(=O)N2c2ccc(N3CCOCC3)c(F)c2)cc1`: the 50% inhibitory concentration (IC50) in the test with A549 is 21.2 µM; with DU-145 [1] it was 33 µM; with HeLa it was greater than 100 µM; in the test on MCF7, greater than 100 µM.
Take `C=C[C@H]1OC(=O)N(c2ccc(N3CCOCC3)c(F)c2)[C@@H]1c1ccc(OC)cc1`: the concentration for half-maximal inhibition (IC50) worked out at 24.4 µM with A549, 48.2 µM in the test on DU-145 [1], 48.6 µM in the test with HeLa and 70 µM in the test with MCF7.
For the molecule `COc1cccc2c1C(=O)c1c(O)c3c(c(O)c1C2=O)C[C@@](O)(C(=O)CO)C[C@@H]3O[C@H]1C[C@H](N)[C@H](O)[C@H](C)O1` [DOXORUBICIN], the IC50 in the test on A549 was 8.4 µM; with DU-145 [1], 6.7 µM; with HeLa, 10.9 µM.
On to `COc1ccc([C@@H]2[C@H](COC(=O)c3ccccc3)OC(=O)N2c2ccc(N3CCOCC3)c(F)c2)cc1`, for which the half-maximal inhibitory concentration (IC50) with A549 stood at 24.8 µM; with DU-145 [1] it was 30.8 µM; with HeLa, 19.2 µM; with MCF7, 69.4 µM.
`COc1ccc([C@H]2NC(=O)O[C@H]2CO)cc1`: the IC50 in the test on A549 was found to be 25.5 µM; in the test with DU-145 [1], 46.5 µM; in the test with HeLa, 26 µM; in the test with MCF7 it was 82.4 µM.
Regarding `COc1ccc([C@@H]2[C@H](CO)OC(=O)N2c2ccc(N3CCOCC3)c(F)c2)cc1`, the half-inhibitory concentration (IC50) in the test with A549 is 43.2 µM; in the test with DU-145 [1], 38.5 µM; in the test with HeLa, 35.9 µM; in the test with MCF7 it was 36.1 µM.
Take `C=CC(=O)OCCC(=O)OC[C@@H]1OC(=O)N(c2ccc(N3CCOCC3)c(F)c2)[C@@H]1c1ccc(OC)cc1`: the 50% inhibitory concentration (IC50) in the test on A549 was 42.4 µM; in the test with DU-145 [1] it was 31.8 µM; in the test with HeLa, 28.6 µM; in the test with MCF7, 61.5 µM.
The like results for `COc1ccc([C@@H]2[C@@H](CO)OC(=O)N2c2ccc(N3CCOCC3)c(F)c2)cc1` were, in that order, 24.6 µM, 24.9 µM, 86.6 µM and greater than 100 µM.
The like results for `COc1ccc([C@@H]2[C@@H](CNC(C)=O)OC(=O)N2c2ccc(N3CCOCC3)c(F)c2)cc1` were, in that order, 54.4 µM, 26.8 µM, 51.3 µM and greater than 100 µM.
Turning to `COc1ccc([C@@H]2[C@@H](COC(=O)c3ccccc3)OC(=O)N2c2ccc(N3CCOCC3)c(F)c2)cc1`, the 50% inhibitory concentration (IC50) came out at 23.9 µM in the test on A549, 21.1 µM with DU-145 [1], 57.6 µM with HeLa and 74 µM in the test with MCF7.
For the molecule `C=CC(=O)OCCC(=O)OC[C@H]1OC(=O)N(c2ccc(N3CCOCC3)c(F)c2)[C@@H]1c1ccc(OC)cc1`, the concentration for half-maximal inhibition (IC50) in the test on A549 was determined as 14.2 µM; in the test on DU-145 [1], 8.69 µM; in the test with HeLa, 42.7 µM; with MCF7 it was 38.2 µM.
Regarding `C=C[C@H]1OC(=O)N[C@@H]1c1ccc(OC)cc1`, the IC50 was 21.3 µM in the test with A549, 32.8 µM in the test with DU-145 [1], 39.8 µM in the test on HeLa and greater than 100 µM in the test on MCF7.
With `COc1ccc([C@@H]2[C@@H](CCO)OC(=O)N2c2ccc(N3CCOCC3)c(F)c2)cc1`, the IC50 with A549 was 30.3 µM; in the test on DU-145 [1] it was 69.5 µM; with HeLa, 43.2 µM; with MCF7, greater than 100 µM.
For the molecule `CC[C@H]1OC(=O)N(c2ccc(N3CCOCC3)c(F)c2)[C@@H]1c1ccc(OC)cc1`, the 50% inhibitory concentration (IC50) in the test with A549 is 13.4 µM; with DU-145 [1], 9.47 µM; in the test on HeLa, 23.3 µM; with MCF7 it was greater than 100 µM. In addition, the outcome with DU-145 [2], in the test with DU-145 [21] and with DU-145 [22] was Active. Besides, the inhibition entry with DU-145 [3] is “Dose-dependent effect”. Moreover, the Activity with DU-145 [4] is listed as 75.65%; in the test on DU-145 [5], 75.29%; in the test with DU-145 [6], 79.14%; in the test with DU-145 [7], 80.5%; in the test on DU-145 [8], 91.11%; in the test on DU-145 [9], 4.61%. In addition, the Activity is 3.85% with DU-145 [10]; 3.56% in the test with DU-145 [11]; 1.93% with DU-145 [12]; 0.79% with DU-145 [13]; 19.45% in the test with DU-145 [14]; 20.49% in the test with DU-145 [15]. For the same molecule, the Activity in the test on DU-145 [16] was 16.7%; in the test on DU-145 [17], 16.19%; in the test on DU-145 [18], 6.54%; in the test on DU-145 [19] it was “Dose-dependent effect”; in the test with DU-145 [20], “Dose-dependent effect”.
